Values joined by “and” are separate entries in the source; they are usually repeats but may differ in a detail not shown here. Identical values can stand only once.
How the values were obtained:
Malme-3M = assay: Cytotoxicity against human MALME-3M cells; type: functional; settings: for CC50: read-out: Log LC50 (the source's name) (converted); for TGI: read-out: Log TGI (converted)
COLO 205 = assay: Cytotoxicity against human COLO205 cells; type: functional; settings: for CC50: read-out: Log LC50 (the source's name) (converted); for TGI: read-out: Log TGI (converted)
MDA-MB-435 = assay: Cytotoxicity against human MDA-MB-435 cells; type: functional; settings: for TGI: read-out: Log TGI (converted)
DU-145 = assay: Cytotoxicity against human DU145 cells; type: functional; settings: for TGI: read-out: Log TGI (converted)
SK-OV-3 = assay: Cytotoxicity against human SK-OV-3 cells; type: functional; settings: for CC50: read-out: Log LC50 (the source's name) (converted); for TGI: read-out: Log TGI (converted)
CCRF-CEM = assay: Cytotoxicity against human CCRF-CEM cells; type: functional; settings: for TGI: read-out: Log TGI (converted)
HCC 2998 = assay: Cytotoxicity against human HCC2998 cells; type: functional; settings: for CC50: read-out: Log LC50 (the source's name) (converted); for TGI: read-out: Log TGI (converted)
A549 = assay: Cytotoxicity against human A549 cells; type: functional; settings: for CC50: read-out: Log LC50 (the source's name) (converted); for TGI: read-out: Log TGI (converted)
OVCAR-5 = assay: Cytotoxicity against human OVCAR5 cells; type: functional; settings: for CC50: read-out: Log LC50 (the source's name) (converted); for TGI: read-out: Log TGI (converted)
HL-60 = assay: Cytotoxicity against human HL60 cells; type: functional; settings: for TGI: read-out: Log TGI (converted); for CC50: read-out: Log LC50 (the source's name) (converted)
RPMI-8226 = assay: Cytotoxicity against human RPMI8226 cells; type: functional; settings: for CC50: read-out: Log LC50 (the source's name) (converted); for TGI: read-out: Log TGI (converted)
SN12C = assay: Cytotoxicity against human SN12C cells; type: functional; settings: for TGI: read-out: Log TGI (converted)
MDA-MB-231 [1] = assay: Inhibition of human MDA-MB-231 cells assessed as cell viability under hypoxic condition after 48 hrs; type: functional, cell-based; settings: MDA-MB-231, 48 h
How it was run: (§1)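 Neutral Red proliferation/viability assay on T47D or MDA-MB-231 cells kept in DMEM/F12 with 10% FCS at 37 °C under 5% CO2, with 48 h compound exposure. Read-out was OD540, and % inhibition = 1 − OD540(treated)/OD540(control). IC50 was derived from the concentration–response data.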

T47D [2] = assay: Cell viability of human T47D cells under hypoxic condition after 16 hrs; type: functional, cell-based
T47D [3] = assay: Inhibition of human T47D cells assessed as cell viability under normoxic condition after 48 hrs; type: functional, cell-based; how it was run: as §1
CAKI-1 = assay: Cytotoxicity against human CAKI1 cells; type: functional; settings: for TGI: read-out: Log TGI (converted)
T47D [4] = assay: Inhibition of human T47D cells assessed as cell viability under hypoxic condition after 48 hrs; type: functional, cell-based; how it was run: as §1
[5] = target: T1, Hypoxia inducible factors; HIF-1-alpha, HIF-2-alpha (Homo sapiens, UniProt Q16665+Q99814); assay: Inhibition of HIF1 activity in human T47D cells by cell based reporter assay
How it was run: (§2)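 T47D cells grown in DMEM/F12 with glutamine, 10% FCS and penicillin/streptomycin at 37 °C under 5% CO2, then transiently transfected with the pHRE-TK-Luc reporter. Compounds from DMSO stocks were tested at half-log concentrations for 16 h, with luciferase read-out. IC50 was taken from curve fits of triplicate experiments.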

[6] = target: T1, Hypoxia inducible factors; HIF-1-alpha, HIF-2-alpha; assay: Inhibition of 1, 10-phenanthroline-induced HIF1 activity in human T47D cells by cell based reporter assay; how it was run: as §2
MDA-MB-231 [7] = assay: Inhibition of human MDA-MB-231 cells assessed as cell viability under normoxic condition after 48 hrs; type: functional, cell-based; settings: MDA-MB-231, 48 h; how it was run: as §1

CC(=O)O[C@H]1C[C@H]2[C@@](C)(CC[C@H]3C(C)(C)CCC[C@@]32CO)[C@@H]2CC=C(C(C)=O)[C@H](C=O)[C@@]12C
GI50 (Malme-3M): 1.29 µM | CC50 (Malme-3M): 5.89 µM | TGI (Malme-3M): 2.75 µM | GI50 (COLO 205): 0.295 µM | CC50 (COLO 205): 4.37 µM | TGI (COLO 205): 1.32 µM | GI50 (MDA-MB-435): 0.525 µM | LC50 (MDA-MB-435): 4.27 µM | TGI (MDA-MB-435): 1.74 µM | GI50 (DU-145): 0.457 µM | LC50 (DU-145): 3.98 µM | TGI (DU-145): 1.58 µM | GI50 (SK-OV-3): 1.2 µM | CC50 (SK-OV-3): 6.31 µM | TGI (SK-OV-3): 2.75 µM | GI50 (CCRF-CEM): 0.347 µM | LC50 (CCRF-CEM): 4.47 µM | TGI (CCRF-CEM): 1.17 µM | GI50 (HCC 2998): 1 µM | CC50 (HCC 2998): 4.79 µM | TGI (HCC 2998): 2.19 µM | GI50 (A549): 0.562 µM | CC50 (A549): 4.68 µM | TGI (A549): 1.86 µM | GI50 (OVCAR-5): 0.832 µM | CC50 (OVCAR-5): 4.68 µM | TGI (OVCAR-5): 2.09 µM | GI50 (HL-60; Homo sapiens, HL-60): 0.17 µM | TGI (HL-60): 0.537 µM and 2.63 µM | GI50 (RPMI-8226): 0.427 µM | CC50 (RPMI-8226): 8.13 µM | TGI (RPMI-8226): 1.82 µM | GI50 (SN12C): 1.2 µM | LC50 (SN12C): 5.01 µM | TGI (SN12C): 2.45 µM

CC(=O)C1=CC[C@H]2[C@]3(C)CC[C@H]4C(C)(C)CCC[C@]4(C(=O)O)[C@H]3CC(=O)[C@]2(C)[C@H]1C=O
GI50 (Malme-3M): 1.62 µM | CC50 (Malme-3M): 6.76 µM | TGI (Malme-3M): 3.31 µM | GI50 (COLO 205): 0.794 µM | CC50 (COLO 205): 7.41 µM | TGI (COLO 205): 2.57 µM | IC50 (MDA-MB-231 [1]): 1.5 µM | GI50 (MDA-MB-435): 1.55 µM | LC50 (MDA-MB-435): 6.17 µM | TGI (MDA-MB-435): 3.09 µM | GI50 (DU-145): 1.32 µM | LC50 (DU-145): 5.5 µM | TGI (DU-145): 2.69 µM | IC50 (T47D [2]): 3.3 µM | IC50 (T47D [3]): 1.4 µM | GI50 (CAKI-1): 0.646 µM | LC50 (CAKI-1): 12.9 µM | TGI (CAKI-1): 2.45 µM | IC50 (T47D [4]): 1.9 µM | GI50 (SK-OV-3): 3.02 µM | CC50 (SK-OV-3): 37.2 µM | TGI (SK-OV-3): 10.2 µM | IC50 [5]: 0.64 µM | GI50 (HCC 2998): 1.62 µM | CC50 (HCC 2998): 5.62 µM | TGI (HCC 2998): 3.02 µM | GI50 (A549): 2.57 µM | CC50 (A549): 74.1 µM | TGI (A549): 12.6 µM | GI50 (OVCAR-5): 1.86 µM | CC50 (OVCAR-5): 8.91 µM | TGI (OVCAR-5): 4.07 µM | GI50 (HL-60; Homo sapiens, HL-60): 0.282 µM | CC50 (HL-60; Homo sapiens, HL-60): 6.31 µM | TGI (HL-60; Homo sapiens, HL-60): 1.38 µM | IC50 [6]: 0.5 µM | GI50 (RPMI-8226): 0.603 µM | CC50 (RPMI-8226): 12.9 µM | TGI (RPMI-8226): 2.34 µM | GI50 (SN12C): 1.55 µM | LC50 (SN12C): 6.46 µM | TGI (SN12C): 3.16 µM | IC50 (MDA-MB-231 [7]): 1.4 µM

CC1OC(=O)[C@H]2[C@H]1[C@@H](O)C[C@H]1[C@]3(C)CC[C@H]4C(C)(C)CCC[C@]4(C)[C@H]3C[C@@H](O)[C@]21C (stereo not given in full)
GI50 (Malme-3M): 26.9 µM | CC50 (Malme-3M): 91.2 µM | TGI (Malme-3M): 50.1 µM | GI50 (COLO 205): 15.8 µM | CC50 (COLO 205): 66.1 µM | TGI (COLO 205): 32.4 µM | IC50 (MDA-MB-231 [1]): 5.4 µM | GI50 (MDA-MB-435): 19.1 µM | LC50 (MDA-MB-435): > 100 µM | TGI (MDA-MB-435): 51.3 µM | GI50 (DU-145): 17 µM | LC50 (DU-145): 72.4 µM | TGI (DU-145): 34.7 µM | IC50 (T47D [2]): 6.7 µM | IC50 (T47D [3]): 4.7 µM | GI50 (CAKI-1): 30.9 µM | LC50 (CAKI-1): > 100 µM | TGI (CAKI-1): 56.2 µM | IC50 (T47D [4]): 5.3 µM | GI50 (SK-OV-3): 38.9 µM | CC50 (SK-OV-3): > 100 µM | TGI (SK-OV-3): > 100 µM | IC50 [5]: 3.5 µM | GI50 (HCC 2998): 15.5 µM | CC50 (HCC 2998): 56.2 µM | TGI (HCC 2998): 29.5 µM | GI50 (A549): 15.8 µM | CC50 (A549): 89.1 µM | TGI (A549): 37.2 µM | GI50 (OVCAR-5): 20.9 µM | CC50 (OVCAR-5): 75.9 µM | TGI (OVCAR-5): 39.8 µM | GI50 (HL-60; Homo sapiens, HL-60): 11.7 µM | CC50 (HL-60; Homo sapiens, HL-60): > 100 µM | TGI (HL-60; Homo sapiens, HL-60): 36.3 µM | IC50 [6]: 2.4 µM | GI50 (RPMI-8226): 16.2 µM | CC50 (RPMI-8226): > 100 µM | TGI (RPMI-8226): 51.3 µM | GI50 (SN12C): 17.4 µM | LC50 (SN12C): > 100 µM | TGI (SN12C): 46.8 µM | IC50 (MDA-MB-231 [7]): 4.9 µM

CC(=O)O[C@@H]1C[C@H]2[C@]3(C)CC[C@H]4C(C)(C)CCC[C@]4(C)[C@H]3C[C@H](O)[C@]2(C)[C@@H](C=O)[C@@H]1C(C)=O [SCALARHERBACIN A]
GI50 (Malme-3M): 1.95 µM | TGI (Malme-3M): 3.89 µM | GI50 (COLO 205): 0.537 µM | CC50 (COLO 205): 5.25 µM | TGI (COLO 205): 1.86 µM | GI50 (MDA-MB-435): 1.45 µM | LC50 (MDA-MB-435): 6.76 µM | TGI (MDA-MB-435): 3.09 µM | GI50 (DU-145): 1.23 µM | LC50 (DU-145): 5.13 µM | TGI (DU-145): 2.51 µM | GI50 (SK-OV-3): 2 µM | CC50 (SK-OV-3): 8.13 µM | TGI (SK-OV-3): 3.98 µM | GI50 (CCRF-CEM): 0.676 µM | LC50 (CCRF-CEM): 6.46 µM | TGI (CCRF-CEM): 2.24 µM | GI50 (HCC 2998): 1.51 µM | CC50 (HCC 2998): 5.62 µM | TGI (HCC 2998): 2.95 µM | GI50 (A549): 1.23 µM | CC50 (A549): 6.61 µM | TGI (A549): 2.82 µM | GI50 (OVCAR-5): 1.32 µM | CC50 (OVCAR-5): 5.13 µM | TGI (OVCAR-5): 2.63 µM | GI50 (HL-60; Homo sapiens, HL-60): 1.32 µM | CC50 (HL-60; Homo sapiens, HL-60): 8.51 µM | TGI (HL-60; Homo sapiens, HL-60): 3.39 µM | GI50 (RPMI-8226): 0.407 µM | CC50 (RPMI-8226): 13.2 µM | TGI (RPMI-8226): 2.09 µM | GI50 (SN12C): 1.35 µM | TGI (SN12C): 2.75 µM

Source: ChEMBL document CHEMBL1141332, “Cytotoxic metabolites from an Indonesian sponge Lendenfeldia sp” (J Nat Prod, 2007)
